# Columns and labels:
# [1] = Selectivity ratio of Ki for monocloned kappa opioid receptor to Ki for monocloned mu opioid receptor
# Outline: (§1)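 CHO cell membranes expressing cloned receptor incubated with radioligand plus varying test drug concentrations, 30 °C, 1 h. IC50 from linear regression of Hill plots, converted to Ki by Cheng-Prusoff; selectivity as Ki ratios.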
# [2] = target: Kappa-type opioid receptor (Homo sapiens, UniProt P41145); experiment: Displacement of [3H]norBNI from monocloned kappa opioid receptor expressed in CHO cells; assay type: cell-based; outline: as §1
# Kappa-type opioid receptor, sequence (P41145 whole entry): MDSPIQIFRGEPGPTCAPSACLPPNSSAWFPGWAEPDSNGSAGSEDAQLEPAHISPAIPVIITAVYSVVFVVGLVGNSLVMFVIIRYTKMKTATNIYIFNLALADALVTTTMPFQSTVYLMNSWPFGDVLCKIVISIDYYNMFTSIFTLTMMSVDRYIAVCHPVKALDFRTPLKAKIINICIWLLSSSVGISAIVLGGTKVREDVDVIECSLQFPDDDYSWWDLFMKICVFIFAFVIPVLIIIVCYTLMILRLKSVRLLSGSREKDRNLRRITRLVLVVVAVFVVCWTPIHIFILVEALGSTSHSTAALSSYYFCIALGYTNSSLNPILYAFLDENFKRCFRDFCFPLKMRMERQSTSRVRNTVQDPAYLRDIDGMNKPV
# Mu-type opioid receptor [3] = target: T1, Mu-type opioid receptor (Homo sapiens, UniProt P35372); experiment: Activity at monocloned mu opioid receptor expressed in CHO cells by [35S]GTPgammaS binding assay relative to DAMGO; assay type: functional, cell-based
# T1 sequence (P35372 whole entry): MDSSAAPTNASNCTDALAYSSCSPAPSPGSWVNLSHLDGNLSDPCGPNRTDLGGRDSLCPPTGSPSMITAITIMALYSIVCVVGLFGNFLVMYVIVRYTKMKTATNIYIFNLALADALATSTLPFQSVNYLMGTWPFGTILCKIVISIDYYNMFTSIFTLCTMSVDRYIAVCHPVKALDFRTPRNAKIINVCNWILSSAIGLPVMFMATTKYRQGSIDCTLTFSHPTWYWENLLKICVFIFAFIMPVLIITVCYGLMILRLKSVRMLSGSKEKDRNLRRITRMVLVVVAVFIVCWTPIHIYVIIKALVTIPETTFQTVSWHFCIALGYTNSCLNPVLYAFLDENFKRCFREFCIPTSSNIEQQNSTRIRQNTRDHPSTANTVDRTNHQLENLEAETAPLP
# [4] = target: Delta-type opioid receptor (Homo sapiens, UniProt P41143); experiment: Displacement of [3H]NTI from monocloned delta opioid receptor expressed in CHO cells; assay type: cell-based; outline: as §1
# Delta-type opioid receptor, sequence (P41143 whole entry): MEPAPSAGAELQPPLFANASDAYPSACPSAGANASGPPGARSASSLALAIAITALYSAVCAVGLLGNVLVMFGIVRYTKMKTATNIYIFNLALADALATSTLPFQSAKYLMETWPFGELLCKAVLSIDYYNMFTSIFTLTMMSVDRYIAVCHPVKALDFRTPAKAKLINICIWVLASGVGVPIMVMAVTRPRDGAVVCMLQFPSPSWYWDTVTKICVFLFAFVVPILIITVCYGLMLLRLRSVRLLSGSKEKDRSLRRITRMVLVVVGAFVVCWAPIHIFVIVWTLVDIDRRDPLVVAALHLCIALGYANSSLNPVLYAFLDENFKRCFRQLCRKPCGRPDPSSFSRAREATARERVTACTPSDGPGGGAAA
# Mu-type opioid receptor [5] = target: T1, Mu-type opioid receptor; experiment: biochemical
# [6] = Binding affinity to mu opioid Y210A mutant receptor expressed in CHO cells; assay type: cell-based
# Mu-type opioid receptor [7] = target: T1, Mu-type opioid receptor; experiment: Activity at monocloned mu opioid receptor expressed in CHO cells by [35S]GTPgammaS binding assay; assay type: functional, cell-based
# Outline: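 Membranes from CHO cells stably expressing cloned MOR, the same membranes as used for binding. [35S]GTPγS binding as the functional read-out. Potency also reported. n = 3.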
# [8] = Selectivity ratio of Ki for monocloned delta opioid receptor to Ki for monocloned mu opioid receptor; outline: as §1
# Mu-type opioid receptor [9] = target: T1, Mu-type opioid receptor; experiment: Displacement of [3H]naloxone from monocloned mu opioid receptor expressed in CHO cells; assay type: cell-based; outline: as §1
# [10] = Binding affinity to mu opioid W318A mutant receptor expressed in CHO cells; assay type: cell-based
# Mus musculus [11] = experiment: Induction of antinociception in sc dosed Swiss Webster mouse after 20 mins by warm water tail immersion test; assay type: functional
# Mus musculus [12] = experiment: Inhibition of morphine-induced antinociception in sc dosed Swiss Webster mouse assessed as dose producing 50% antagonism of morphine response preincubated for 5 mins before the addition of morphine assessed after 20 mins by warm water tail immersion test; assay type: functional
Compound,Ratio Ki [1],Ki [2],Activity (Mu-type opioid receptor [3]),Ki [4],IC50 (Mu-type opioid receptor [5]),IC50 [6],Emax (Mu-type opioid receptor [7]),EC50 (Mu-type opioid receptor [7]; read-out: EC50),Ratio Ki [8],Ki (Mu-type opioid receptor [9]),IC50 [10],ED50 (Mus musculus [11]),Activity (Mus musculus [12]),EC50 (Mu-type opioid receptor [7]; cho)
O=C(N[C@H]1CC[C@@]2(O)[C@H]3Cc4ccc(O)c5c4[C@@]2(CCN3CC2CC2)[C@H]1O5)c1cc2ccccc2cn1,48,26.5 nM,15.8%,132 nM,5.42 nM,3.31 nM,58%,4.36 nM,241,0.55 nM,> 1000 nM,,,
O=C(N[C@H]1CC[C@@]2(O)[C@H]3Cc4ccc(O)c5c4[C@@]2(CCN3CC2CC2)[C@H]1O5)c1ccncc1,,19.6 nM,37.3%,,,,137%,,,,,,,
O=C(N[C@@H]1CC[C@@]2(O)[C@H]3Cc4ccc(O)c5c4[C@@]2(CCN3CC2CC2)[C@H]1O5)c1cc2ccccc2cn1,16,1.58 nM,33%,15.4 nM,,,121%,0.27 nM,156,0.1 nM,,1.19 mg/kg,,
COc1cccc2c1[C@]13CCN(CC4CC4)[C@H](C2)[C@]1(OC)CCC(=O)C3,45,,,,,,,,40,,,,,
O=C(N[C@@H]1CC[C@@]2(O)[C@H]3Cc4ccc(O)c5c4[C@@]2(CCN3CC2CC2)[C@H]1O5)c1cccnc1,40,5.42 nM,29.1%,192 nM,,,107%,0.33 nM,1410,0.14 nM,,,1.38 mg/kg,
O=C(N[C@H]1CC[C@@]2(O)[C@H]3Cc4ccc(O)c5c4[C@@]2(CCN3CC2CC2)[C@H]1O5)c1cnc2ccccc2c1,16,1.81 nM,44.8%,32.2 nM,,,164%,2.29 nM,277,0.12 nM,,,4.45 mg/kg,
O=C(N[C@@H]1CC[C@@]2(O)[C@H]3Cc4ccc(O)c5c4[C@@]2(CCN3CC2CC2)[C@H]1O5)c1ccc2ccccc2c1,1,65.3 nM,,29.3 nM,,,,,0.5,55.6 nM,,,,
O=C(N[C@@H]1CC[C@@]2(O)[C@H]3Cc4ccc(O)c5c4[C@@]2(CCN3CC2CC2)[C@H]1O5)c1ccc2ccccc2n1,47,5.04 nM,40.9%,3.86 nM,,,150%,0.69 nM,36,0.11 nM,,0.04 mg/kg,,
O=C(N[C@H]1CC[C@@]2(O)[C@H]3Cc4ccc(O)c5c4[C@@]2(CCN3CC2CC2)[C@H]1O5)c1ccc2ccccc2c1,73,609 nM,,518 nM,,,,,62,8.36 nM,,,,
O=C(N[C@@H]1CC[C@@]2(O)[C@H]3Cc4ccc(O)c5c4[C@@]2(CCN3CC2CC2)[C@H]1O5)c1ccncc1,,,22.7%,,,,83.3%,,,,> 1000 nM,,,
O=C(N[C@@H]1CC[C@@]2(O)[C@H]3Cc4ccc(O)c5c4[C@@]2(CCN3CC2CC2)[C@H]1O5)c1ccccc1,,7.79 nM,,,,,,,,0.92 nM,,,,
O=C(N[C@H]1CC[C@@]2(O)[C@H]3Cc4ccc(O)c5c4[C@@]2(CCN3CC2CC2)[C@H]1O5)c1ccccc1,,41.7 nM,,,,,,,,1.41 nM,,,,
O=C(N[C@H]1CC[C@@]2(O)[C@H]3Cc4ccc(O)c5c4[C@@]2(CCN3CC2CC2)[C@H]1O5)c1ccc2ccccc2n1,46,9.84 nM,65.4%,148 nM,,,240%,0.09 nM,693,0.21 nM,,4.57 mg/kg,,
O=C(N[C@@H]1CC[C@@]2(O)[C@H]3Cc4ccc(O)c5c4[C@@]2(CCN3CC2CC2)[C@H]1O5)c1ccccn1,47,278 nM,41.1%,215 nM,,,151%,26.3 nM,37,5.85 nM,,,0.33 mg/kg,
O=C(N[C@H]1CC[C@@]2(O)[C@H]3Cc4ccc(O)c5c4[C@@]2(CCN3CC2CC2)[C@H]1O5)c1ccccn1,84,223 nM,37.8%,64.5 nM,,,134%,23.9 nM,24,2.65 nM,,,0.89 mg/kg,
O=C(N[C@@H]1CC[C@@]2(O)[C@H]3Cc4ccc(O)c5c4[C@@]2(CCN3CC2CC2)[C@H]1O5)c1cnc2ccccc2c1,8,0.57 nM,53.4%,11.6 nM,,,196%,,157,0.07 nM,,,42.55 mg/kg,0.29
O=C(N[C@H]1CC[C@@]2(O)[C@H]3Cc4ccc(O)c5c4[C@@]2(CCN3CC2CC2)[C@H]1O5)c1cccnc1,501,77.2 nM,44.8%,40.8 nM,,,164%,1.01 nM,265,0.15 nM,,,36.77 mg/kg,

# From ChEMBL document CHEMBL1140920, “Design, synthesis, and biological evaluation of 6alpha- and 6beta-N-heterocyclic substituted naltrexamine derivatives as mu opioid receptor selective antagonists” (J Med Chem, 2009)
